The record followed here is article PMC7758955 (ACS Omega, 2020).

A word on the IC50: it is the concentration needed to halve the response being measured.

Series [1] addresses T1, COX-2 (human recombinant) (Homo sapiens, UniProt P35354).
T1 sequence (P35354 18-604): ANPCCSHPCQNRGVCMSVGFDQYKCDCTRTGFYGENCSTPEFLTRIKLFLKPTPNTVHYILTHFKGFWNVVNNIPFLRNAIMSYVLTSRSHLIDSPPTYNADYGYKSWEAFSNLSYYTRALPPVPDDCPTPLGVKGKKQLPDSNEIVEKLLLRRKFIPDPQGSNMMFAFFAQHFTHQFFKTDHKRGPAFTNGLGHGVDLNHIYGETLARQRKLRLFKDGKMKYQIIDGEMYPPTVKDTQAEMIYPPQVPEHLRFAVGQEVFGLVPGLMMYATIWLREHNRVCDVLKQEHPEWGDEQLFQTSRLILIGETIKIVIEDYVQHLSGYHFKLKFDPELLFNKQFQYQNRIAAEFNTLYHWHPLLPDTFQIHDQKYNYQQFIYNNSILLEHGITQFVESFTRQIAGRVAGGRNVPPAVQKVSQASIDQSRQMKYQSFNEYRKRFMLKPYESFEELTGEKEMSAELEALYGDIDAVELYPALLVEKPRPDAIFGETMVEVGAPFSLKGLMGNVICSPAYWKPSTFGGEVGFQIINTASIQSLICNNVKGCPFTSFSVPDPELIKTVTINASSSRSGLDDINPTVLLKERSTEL
Briefly: COX Fluorescent Inhibitor Screening Assay Kit, COX-2. Type of series: biochemical.

The target in series [2] is T2, COX-1 (ovine) (Ovis aries, UniProt P05979).
T2 sequence (P05979 25-600): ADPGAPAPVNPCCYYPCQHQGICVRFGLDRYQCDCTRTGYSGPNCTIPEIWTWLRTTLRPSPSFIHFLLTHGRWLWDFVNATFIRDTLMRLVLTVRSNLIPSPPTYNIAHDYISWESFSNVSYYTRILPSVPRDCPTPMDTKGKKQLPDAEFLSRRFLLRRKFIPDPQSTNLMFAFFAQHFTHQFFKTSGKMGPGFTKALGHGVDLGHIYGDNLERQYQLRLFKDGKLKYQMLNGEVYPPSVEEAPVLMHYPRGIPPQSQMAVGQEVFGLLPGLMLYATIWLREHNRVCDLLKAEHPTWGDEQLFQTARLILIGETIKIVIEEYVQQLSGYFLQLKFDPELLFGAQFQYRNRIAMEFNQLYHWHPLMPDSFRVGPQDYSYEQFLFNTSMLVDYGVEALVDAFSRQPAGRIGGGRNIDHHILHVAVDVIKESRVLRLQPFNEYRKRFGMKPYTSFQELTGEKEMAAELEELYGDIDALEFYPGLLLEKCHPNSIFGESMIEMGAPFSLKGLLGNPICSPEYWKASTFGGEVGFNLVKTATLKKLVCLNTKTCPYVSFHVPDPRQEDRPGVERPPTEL
Briefly: COX Fluorescent Inhibitor Screening Assay Kit, COX-1. Type of series: biochemical.

Series [3] has as its system cryopreserved human hepatocytes. In words: Hepatocyte toxicity by WST-8 assay. Format: cell-based. To be noted: 200 μM, 2 h with shaking, relative to control (0.25 v/v% DMSO). The gist of the method: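 Thawed cryopreserved human hepatocytes were kept at 37 °C in humidified 5% CO2 and seeded at 5.0 × 10^4 cells/well. Test compound was added in DMSO (final 0.25% v/v; DMSO-only control), then shaken 2 h. CCK-8 (WST-8) reagent was added for another 4 h. Absorbance was read at 450 nm (reference 600 nm), and viability was expressed relative to control.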
On the technique in general: Tetrazolium dyes change colour on reduction, which living cells bring about.

Regarding `O=S(=O)(O)Cc1ccccc1Nc1c(Cl)cccc1Cl` [4a], the IC50 in series [1] and in series [2] was above 100 µM in each case. Also, the “COX-2 inhibition (in words)” value in series [1] (up to a concentration of 100 μM) is “did not inhibit COX-2”.

Take `Fc1cc(Cl)c(Nc2ccc(F)cc2Cc2nnn[nH]2)c(Cl)c1` [3d]: the IC50 in series [1] and in series [2] was above 100 µM each time.

Regarding `O=C(O)C(F)(F)c1cc(F)ccc1Nc1c(Cl)cc(F)cc1Cl` [2d], the IC50 in series [1] and in series [2] was above 100 µM throughout.

On to `O=C(O)Cc1cc(F)ccc1Nc1c(Cl)cc(F)cc1Cl` [1d], for which the IC50 came out at 26 µM in series [1] and 0.73 µM in series [2].

Regarding `O=C(O)C(F)(F)c1ccccc1Nc1c(Cl)cc(F)cc1Cl` [2b], the IC50 in series [1] and in series [2] was above 100 µM in each case.

Regarding `O=C(O)C(F)(F)c1cc(F)ccc1Nc1c(Cl)cccc1Cl` [2c], the figures for the IC50 in series [1] and in series [2] were 21 µM and above 100 µM, respectively. Further, the “COX-2 IC50 relative to that of DCF” value in series [1] (ratio to DCF IC50) was “three times higher”. In series [3], the “cytotoxicity in cryopreserved human hepatocytes (cell viability, WST-8)” value is reported as “much weaker than that of DCF”.

As for `O=C(O)Cc1ccccc1Nc1c(Cl)cc(F)cc1Cl` [1b], the IC50 in series [1] was 27 µM; in series [2], 0.67 µM.
